Tests used:
[1] = molecular target: T1, Alpha-2A adrenergic receptor (Homo sapiens) (UniProt P08913); test: Displacement of [3H]clonidine from alpha2A adrenergic receptor at 10 uM after 40 mins by scintillation counting analysis
T1 sequence (whole entry): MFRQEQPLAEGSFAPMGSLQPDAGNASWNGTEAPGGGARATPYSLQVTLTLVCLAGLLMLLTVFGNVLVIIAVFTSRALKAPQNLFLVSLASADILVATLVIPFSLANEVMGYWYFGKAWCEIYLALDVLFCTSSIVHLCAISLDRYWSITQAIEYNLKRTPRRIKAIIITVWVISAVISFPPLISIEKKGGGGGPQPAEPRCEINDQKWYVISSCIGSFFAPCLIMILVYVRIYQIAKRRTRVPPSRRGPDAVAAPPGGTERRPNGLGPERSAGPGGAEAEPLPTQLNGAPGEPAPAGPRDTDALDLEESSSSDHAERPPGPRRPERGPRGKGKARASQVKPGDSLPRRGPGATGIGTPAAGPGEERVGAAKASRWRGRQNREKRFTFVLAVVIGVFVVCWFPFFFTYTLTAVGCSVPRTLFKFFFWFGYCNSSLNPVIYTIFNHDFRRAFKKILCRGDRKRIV

[2] = molecular target: 5-hydroxytryptamine receptor 2B (Homo sapiens) (UniProt P41595); test: Displacement of [3H]LSD from human recombinant 5-HT2B receptor at 10 uM after 1.5 hrs by scintillation counting analysis
Chain of 5-hydroxytryptamine receptor 2B (Homo sapiens) (P41595 whole entry): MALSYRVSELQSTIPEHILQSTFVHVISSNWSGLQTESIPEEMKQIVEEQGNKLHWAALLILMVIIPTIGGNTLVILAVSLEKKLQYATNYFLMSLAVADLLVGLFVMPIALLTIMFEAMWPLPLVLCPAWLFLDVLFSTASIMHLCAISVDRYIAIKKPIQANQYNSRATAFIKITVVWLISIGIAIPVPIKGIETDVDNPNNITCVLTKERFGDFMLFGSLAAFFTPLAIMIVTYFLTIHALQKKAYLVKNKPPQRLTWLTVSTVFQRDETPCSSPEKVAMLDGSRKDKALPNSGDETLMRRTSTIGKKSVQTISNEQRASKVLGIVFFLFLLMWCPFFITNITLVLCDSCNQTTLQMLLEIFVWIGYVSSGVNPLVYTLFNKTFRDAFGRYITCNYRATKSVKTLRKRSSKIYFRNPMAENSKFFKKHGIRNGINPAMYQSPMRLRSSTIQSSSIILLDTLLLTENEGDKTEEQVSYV
Procedure, shortened: (§1)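 NIMH-PDSP primary screen using membranes from transiently or stably transfected cell lines (e.g., HEK293, COS, CHO, NIH3T3). Compound at 10 μM final. Reference compounds: chlorpromazine (5-HT2A), methysergide (5-HT2B), LY278584 (5-HT3), oxymetazoline (α2A), prazosin (α2C), atropine (M4). Mean % inhibition of radioligand specific binding, N = 4.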

[3] = tested on: PC-12; test: Displacement of [3H]DTG from sigma 2 receptor in rat PC12 cell membrane at 10 uM after 2 hrs by scintillation counting; type: cell membranes
[4] = Displacement of [3H]DTG from sigma 2 receptor in rat PC12 cell membrane after 2 hrs by scintillation counting; type: cell membranes; conditions: pc-12
[5] = molecular target: T2, 5-hydroxytryptamine receptor 3A (Homo sapiens) (UniProt P46098); test: Displacement of [3H]LY278584 from human recombinant 5-HT3 receptor at 10 uM after 1.5 hrs by scintillation counting analysis; procedure, shortened: as §1
T2 sequence (whole entry): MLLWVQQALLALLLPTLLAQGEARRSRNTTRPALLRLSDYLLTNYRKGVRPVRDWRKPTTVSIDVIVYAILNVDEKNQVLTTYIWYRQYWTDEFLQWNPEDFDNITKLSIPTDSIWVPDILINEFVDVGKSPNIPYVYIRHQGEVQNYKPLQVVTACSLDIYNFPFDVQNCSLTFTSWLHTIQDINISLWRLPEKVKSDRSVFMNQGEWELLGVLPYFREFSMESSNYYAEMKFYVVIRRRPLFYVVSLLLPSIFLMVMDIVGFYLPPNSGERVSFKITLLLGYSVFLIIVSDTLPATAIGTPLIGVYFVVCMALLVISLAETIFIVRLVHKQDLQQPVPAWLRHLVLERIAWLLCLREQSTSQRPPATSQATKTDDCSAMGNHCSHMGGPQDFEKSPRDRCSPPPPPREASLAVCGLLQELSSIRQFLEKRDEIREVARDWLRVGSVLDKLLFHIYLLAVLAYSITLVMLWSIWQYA

[6] = molecular target: 5-hydroxytryptamine receptor 2A (Homo sapiens) (UniProt P28223); test: Displacement of [3H]ketanserin from human recombinant 5-HT2A receptor at 10 uM after 1.5 hrs by scintillation counting analysis; procedure, shortened: as §1
Chain of 5-hydroxytryptamine receptor 2A (Homo sapiens) (P28223 whole entry): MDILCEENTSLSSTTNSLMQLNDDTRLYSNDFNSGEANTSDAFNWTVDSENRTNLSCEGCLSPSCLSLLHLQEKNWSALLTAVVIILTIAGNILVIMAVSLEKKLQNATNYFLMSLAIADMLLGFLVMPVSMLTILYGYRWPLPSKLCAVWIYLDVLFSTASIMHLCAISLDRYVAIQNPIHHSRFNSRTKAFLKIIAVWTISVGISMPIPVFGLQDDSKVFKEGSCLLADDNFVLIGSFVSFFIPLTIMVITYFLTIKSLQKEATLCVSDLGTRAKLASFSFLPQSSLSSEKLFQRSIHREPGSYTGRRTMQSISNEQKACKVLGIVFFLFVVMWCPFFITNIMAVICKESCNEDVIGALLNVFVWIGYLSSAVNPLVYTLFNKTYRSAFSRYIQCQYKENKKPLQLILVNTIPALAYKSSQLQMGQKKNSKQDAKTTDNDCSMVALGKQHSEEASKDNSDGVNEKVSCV

[7] = molecular target: T3, Alpha-2C adrenergic receptor (Homo sapiens) (UniProt P18825); test: Displacement of [3H]clonidine from alpha2C adrenergic receptor at 10 uM after 40 mins by scintillation counting analysis; procedure, shortened: as §1
T3 sequence (whole entry): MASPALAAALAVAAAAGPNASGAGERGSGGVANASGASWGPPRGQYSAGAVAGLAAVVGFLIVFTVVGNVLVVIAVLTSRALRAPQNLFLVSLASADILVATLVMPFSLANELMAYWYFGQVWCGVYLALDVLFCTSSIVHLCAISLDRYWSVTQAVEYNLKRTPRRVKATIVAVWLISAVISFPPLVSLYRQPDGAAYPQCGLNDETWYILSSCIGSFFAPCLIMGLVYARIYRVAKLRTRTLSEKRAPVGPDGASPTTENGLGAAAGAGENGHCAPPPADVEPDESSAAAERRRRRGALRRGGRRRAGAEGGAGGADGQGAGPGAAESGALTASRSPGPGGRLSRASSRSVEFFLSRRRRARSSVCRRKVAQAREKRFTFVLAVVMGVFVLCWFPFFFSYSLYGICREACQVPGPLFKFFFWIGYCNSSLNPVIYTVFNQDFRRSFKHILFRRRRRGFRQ

[8] = molecular target: T4, Muscarinic acetylcholine receptor M4 (Homo sapiens) (UniProt P08173); test: Displacement of [3H]QNB from human recombinant M4 receptor at 10 uM after 1.5 hrs by scintillation counting analysis; procedure, shortened: as §1
T4 sequence (whole entry): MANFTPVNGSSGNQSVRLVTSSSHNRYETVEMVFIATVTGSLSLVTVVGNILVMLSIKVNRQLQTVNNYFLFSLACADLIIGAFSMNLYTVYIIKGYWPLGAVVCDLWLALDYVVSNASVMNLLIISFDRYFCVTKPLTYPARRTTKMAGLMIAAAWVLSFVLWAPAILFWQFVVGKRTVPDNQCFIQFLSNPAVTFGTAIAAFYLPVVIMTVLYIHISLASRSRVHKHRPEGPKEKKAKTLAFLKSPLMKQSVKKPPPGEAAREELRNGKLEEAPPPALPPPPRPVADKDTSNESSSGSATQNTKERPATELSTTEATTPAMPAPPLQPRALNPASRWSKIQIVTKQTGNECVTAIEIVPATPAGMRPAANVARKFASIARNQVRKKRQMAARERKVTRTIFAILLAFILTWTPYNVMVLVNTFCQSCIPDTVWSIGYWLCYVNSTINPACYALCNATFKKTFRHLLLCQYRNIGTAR

[9] = molecular target: D(3) dopamine receptor (Homo sapiens) (UniProt P35462); test: Displacement of [3H]N-methylspiperone from dopamine D3 receptor at 10 uM after 1.5 hrs by scintillation counting analysis
Chain of D(3) dopamine receptor (Homo sapiens) (P35462 whole entry): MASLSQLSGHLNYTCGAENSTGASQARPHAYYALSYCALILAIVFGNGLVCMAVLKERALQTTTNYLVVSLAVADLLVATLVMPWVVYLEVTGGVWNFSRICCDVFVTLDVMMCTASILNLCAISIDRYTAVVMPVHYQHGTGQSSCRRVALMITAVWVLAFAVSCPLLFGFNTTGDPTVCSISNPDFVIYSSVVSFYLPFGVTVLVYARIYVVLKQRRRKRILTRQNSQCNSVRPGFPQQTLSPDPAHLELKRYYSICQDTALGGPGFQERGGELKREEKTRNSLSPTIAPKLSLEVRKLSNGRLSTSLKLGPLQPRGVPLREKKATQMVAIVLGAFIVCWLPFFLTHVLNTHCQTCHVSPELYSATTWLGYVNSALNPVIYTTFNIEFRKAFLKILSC

[10] = molecular target: Sigma non-opioid intracellular receptor 1 (Rattus norvegicus) (UniProt Q9R0C9); test: Displacement of [3H](+)-pentazocine from sigma 1 receptor in rat brain membrane at 10 uM after 2.5 hrs by scintillation counting; type: cell membranes
Chain of Sigma non-opioid intracellular receptor 1 (Rattus norvegicus) (Q9R0C9 whole entry): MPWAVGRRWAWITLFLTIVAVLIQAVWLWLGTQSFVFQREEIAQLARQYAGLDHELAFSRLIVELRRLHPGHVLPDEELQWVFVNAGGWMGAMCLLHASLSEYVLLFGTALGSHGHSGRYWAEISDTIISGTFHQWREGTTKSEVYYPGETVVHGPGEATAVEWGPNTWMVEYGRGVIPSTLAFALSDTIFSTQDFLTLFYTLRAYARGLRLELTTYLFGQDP

[11] = molecular target: T5, Muscarinic acetylcholine receptor M4 (Homo sapiens, UniProt P08173); test: Displacement of [3H]QNB from human recombinant M4 receptor after 1.5 hrs by scintillation counting analysis
T5 sequence (P08173 whole entry): T4 sequence (whole entry)
Procedure, shortened: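 Membranes from transiently or stably transfected cell lines, run through the NIMH-PDSP program. [3H]QNB was the radioligand and atropine the reference. […] Competition curves were fitted to a three-parameter logistic to give IC50, converted to Ki by Cheng-Prusoff.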

Cc1c(C(=O)N(CCCN2CCCCC2)c2ccccc2)oc2ccccc12
inhibition [1]: 77.7%
inhibition [2]: 69.2%
inhibition [3]: 93.5%
Ki [4]: 16 nM
inhibition [5]: 2.9%
inhibition [6]: 18.1%
inhibition [7]: 61.9%
inhibition [8]: 43.1%

COc1cc2oc(C(=O)N(CCCN3CCCCC3)c3ccccc3)c(C)c2cc1OC
inhibition [2]: 43.8%
inhibition [3]: 81.4%
inhibition [9]: 38.8%
Ki [4]: 528 nM
inhibition [10]: 99.8%
inhibition [5]: 64.2%
inhibition [6]: 76.6%
inhibition [7]: 78.9%
inhibition [8]: 54.4%

COc1ccc2c(C)c(C(=O)N(CCCN3CCCCC3)c3ccccc3)oc2c1
inhibition [2]: 93.9%
inhibition [3]: 88.5%
Ki [11]: > 10000 nM
inhibition [9]: 40.6%
Ki [4]: 41 nM
inhibition [10]: 97.7%
inhibition [5]: 7.3%
inhibition [6]: 61.2%
inhibition [7]: 49%
inhibition [8]: 68.4%
